# Screening data as filed in PubChem.
# A selection: hits, their analogues and other compounds. The true share with any hit is near 2.9%.
# T cruzi repl: inhibitors of intracellular T. cruzi growth, primary screen, luminescence, NIH3T3 host cells; T. cruzi beta-gal in NIH3T3, 90 h; inhibition, % (concentration not given with the values); actives 1.4% (n = 300,000);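 active means mean inhibition across valid replicates above about 55%, limit read from the data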;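 further: signal also drops with host cell toxicity which is not excluded here; 0% = plate median of DMSO wells and 100% = zero luminescence signal; higher percent means less beta-gal luminescence so fewer parasites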
#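 Assay system: NIH/3T3 host cells with β-galactosidase reporter T. cruzi; input: 5,000 host fibroblasts per well; compound: single 50 nL compound addition per well in DMSO; timing: ≥90 h infection period, 3 h prior cell attachment; measured by: GalScreen β-gal luminescence, detergent lysis, 60 min; evaluation: percent inhibition of parasite-derived β-gal signal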
# H9c2 TAG inh: inhibitors of triacylglycerol accumulation, primary screen, cell-based, uHTS, fluorescence, H9c2 | H9c2 cells, Nile Red lipid (TAG) fluorescence; cells loaded with 200 µM oleic acid | inhibition, % at 12.5 µM | actives 0.66% (n = 230,000) | AID 651582, 2012;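 active means pattern-corrected inhibition of lipid staining of at least 50% with the nuclear-stain viability signal not falling by more than 50%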;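 further: 0% = DMSO wells and 100% = triacsin C control wells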
# beta cell repl: inducers of MIN6 beta-cell proliferation, primary screen, ATP luminescence, uHTS | MIN6 cells proliferation, ATPlite luminescence, 48 h; cells starved in 0.2% serum; 100% = growth in 10% serum | proliferation, % at 10 µM | actives 0.29% (n = 330,000);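 active means compounds whose signal lies at least 3.5 SD above the mean of all wells on their plate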;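 further: 0% = DMSO-treated cells in low-serum medium and 100% = 10% serum control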
# hiPSC survival: enhancers of single-cell hiPSC survival, primary screen, ATPlite luminescence | 100% = ROCK inhibitor wells, 0% = DMSO | actives 0.044% (n = 360,000) | survival enhancement, % at 20 µM | AID 602274, 2012; in the data active means survival enhancement above about 18%;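 further: cells exposed to compounds for 16 hours before the ATP read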
# PG9 binder: binders of HIV-1 gp120 antibody PG9, primary screen, biochemical, TR-FRET | HIV-1 gp120 / PG9 antibody interaction | TR-FRET gp120-PG9 antibody binding | inhibition, % at 6.7 µM | actives 0.43% (n = 360,000) | AID 624416, 2012; in the data active means inhibition above about 8.5%
# Rev-erbA mod: modulators of Rev-erb alpha DNA binding, primary screen, biochemical, FITC-DNA, fluorescence polarization, uHTS. Nuclear receptor subfamily 1 group D member 1 (Homo sapiens), P20393. Rev-erbα–FITC-DNA binding, 90 min. activity, % at 10 µM. actives 0.79% (n = 370,000). AID 1259318, 2017;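 active means activity above about 14%, limit read from the data; passing the limit was not always enough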;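 further: 0% = DMSO wells with 35 nM protein and 100% = DMSO wells with 750 nM protein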
# Target sequence (P20393 whole entry, looked up): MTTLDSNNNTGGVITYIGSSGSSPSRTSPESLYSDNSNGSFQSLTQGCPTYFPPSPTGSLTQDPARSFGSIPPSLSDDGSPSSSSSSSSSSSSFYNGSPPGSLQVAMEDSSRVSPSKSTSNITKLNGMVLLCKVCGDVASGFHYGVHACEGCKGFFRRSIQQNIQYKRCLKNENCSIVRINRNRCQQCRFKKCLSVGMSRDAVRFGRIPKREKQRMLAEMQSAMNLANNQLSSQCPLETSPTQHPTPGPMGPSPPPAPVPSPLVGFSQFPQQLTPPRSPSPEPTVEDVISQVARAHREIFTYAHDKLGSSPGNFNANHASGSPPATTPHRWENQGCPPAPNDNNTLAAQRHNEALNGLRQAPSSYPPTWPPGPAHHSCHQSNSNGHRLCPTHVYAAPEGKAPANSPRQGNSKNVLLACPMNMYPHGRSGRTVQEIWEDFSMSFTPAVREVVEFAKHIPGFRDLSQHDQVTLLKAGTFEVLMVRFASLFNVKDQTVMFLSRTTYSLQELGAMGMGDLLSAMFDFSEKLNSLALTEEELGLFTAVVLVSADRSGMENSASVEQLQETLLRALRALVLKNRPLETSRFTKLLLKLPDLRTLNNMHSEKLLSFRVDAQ
# * marks the source's active call; other numbers are inactive results; . = no result shown.
SMILES,T cruzi repl,H9c2 TAG inh,beta cell repl,hiPSC survival,PG9 binder,Rev-erbA mod
O=C(NCCCN1CCCC1)C1CCN(C(=O)c2cc3sccc3n2Cc2ccc(F)cc2)CC1,55*,.,-4,1,0,-2
O=C(C1CCN(S(=O)(=O)N2CCOCC2)CC1)N1CCOCC1,-15,.,0,2,0,-7
CC(OC(=O)c1ccccc1O)C(=O)Nc1cccc(Cl)c1 (centres undefined),-13,-30,-4,-1,0,-3
CC(C)(C)n1nc(-c2ccc(F)cc2)c2c(N)ncnc21,57*,.,-4,-5,0,-8
CCN1C(=O)[C@@H]2[C@@H](c3ccc(-c4ccc5c(c4)OCO5)cc3)N3CCCC[C@@]3(C(=O)OC)[C@@H]2C1=O,42,-3,-6,1,1,11
CCOC(=O)c1ccc(S(=O)(=O)NNC(=O)COc2ccc(C)cc2)cc1,9,.,-1,2,-2,9
O=C(NCCN=C1NS(=O)(=O)c2ccccc21)c1ccccc1,-4,.,7,1,-1,0
O=C(COc1ccccc1/C=C\c1[nH]c(=O)[nH]c(=O)c1[N+](=O)[O-])Nc1ccccc1,55*,-2,.,0,0,0
COc1ccc(C2=CC(=O)C[C@H](c3ccc(OC)c(OC)c3)C2)cn1,.,24,6,46*,-3,0
COc1cc2c(cc1OC)CN(c1nc(CN3CCCC3)nc3sc(C)c(C)c13)CC2,69*,42,-6,-1,-1,2
O=Cc1ccc(O)c2ncccc12,57*,.,-5,0,.,.
O=C1C2C(c3ccccc3)CC=CC2[C@H](c2cccc([N+](=O)[O-])c2)N1Cc1ccccc1 (some centres undefined),56*,-13,-8,2,-1,-10
COCCCNC(=O)C(F)(F)C(F)(F)C(=O)NCCCOC,5,-8,-2,10,1,-1
COc1cc(C(=O)NC(=S)N(CCc2ccccc2)CCc2ccccc2)cc(OC)c1OC,51,7,-5,0,-3,4
CCCn1c2c(c(O)c(C(=O)Nc3ccc(OC)cc3)c1=O)CCCC2,61*,.,5,0,-1,8
CCOc1ccc(-c2nnc3ccc(SCC(=O)Nc4nc5ccccc5s4)nn23)cc1,19,.,0,0,-2,14
Cc1nc2ccccc2c2oc(C(=O)NCCCN3CCCC(C)C3)cc12 (centres undefined),15,.,-2,0,0,0
CC(OC(=O)c1ccc([N+](=O)[O-])s1)C(=O)NC1CCCCC1C (centres undefined),.,11,-6,0,-2,-1
COc1cc2c(O)c3c(c(-c4ccc5c(c4)OCO5)c2cc1OC)C(=O)OC3,57*,.,-5,-4,-2,-3
CC(c1ccccc1)N1C(=O)C2C3CCC(C3)C2C1=O (centres undefined),-6,3,-1,2,-2,2
CCN1CCN(c2ccc(NC(=O)c3ccc(OC)c(S(=O)(=O)N4CCCC4)c3)cc2)CC1,.,2,6,0,-2,2
O=c1c2ccccc2nc(SCCN2CCCCC2)n1CCc1ccccc1,63*,0,-4,1,0,-1
O=c1c2[nH]c3ccc(Cl)cc3c2ncn1CCN1CCCCC1,15,13,-4,3,-2,1
COc1ccc(OC)c(NC(=O)c2cccc(Cn3cc(Br)c([N+](=O)[O-])n3)c2)c1,64*,.,-3,1,-3,1
Cc1ccc(N/C(SCc2ccccc2C)=C(/C#N)C(=O)NCc2ccco2)cc1C,60*,.,-5,-4,0,-1
SMILES,T cruzi repl,H9c2 TAG inh,beta cell repl,hiPSC survival,PG9 binder,Rev-erbA mod
CN(c1ccc(OCC(=O)Nc2nc(-c3ccccc3)cs2)cc1)S(=O)(=O)c1ccc(F)cc1,55*,.,-1,2,0,-9
COc1ccc(NC(=O)CCSc2cc(C)c3ccccc3n2)cc1,3,.,4,0,-1,1
CCCCC[n+]1ccn(-c2nc3ccccc3nc2[N-]S(=O)(=O)c2ccccc2)c1,10,14,-1,0,-1,2
COc1ccc2sc(N(CCCN(C)C)C(=O)c3ccc(S(=O)(=O)N4CCCc5ccccc54)cc3)nc2c1,62*,12,-7,0,1,-6
CN(C)CCOc1ccc(/C(=C(/CCCl)c2ccccc2)c2ccccc2)cc1,62*,8,-1,3,-2,2
COC(=O)C1Cc2c([nH]c3ccccc23)C2(CCN(Cc3ccccc3)CC2)N1 (centres undefined),71*,.,-3,0,1,6
COc1ccc(NC(=O)/C(Cl)=C(/Cl)S(=O)Cc2ccc(Cl)cc2)cn1 (centres undefined),.,88*,-5,-4,0,-3
CCN1CCCc2cc(CN(CCN3CCOCC3)C(=S)Nc3cccc(C)c3)ccc21,61*,-15,-2,0,-4,-1
COc1ccc(CC(N)c2csc(NC(=O)Nc3ccccc3Cc3ccccc3)n2)cc1 (centres undefined),.,21,.,-5,-1,-1
COc1ccc(N2CCc3c(C)nc(SC)nc32)cc1,13,-7,1,-1,-1,-7
Oc1c(N=NC(=S)Nc2ccccc2F)c2ccccc2n1Cc1ccc(Cl)cc1,61*,27,-6,-1,1,-2
CCOC(=O)c1sc2nc(C)nc(NCc3ccccc3OC)c2c1C,26,.,-2,1,0,13
CN(C)CCCN(C(=O)CCc1ccccc1)c1nc2c(F)cccc2s1,58*,.,0,-1,-2,-2
CC(=O)/C(N=Nc1ccc(OC(F)(F)F)cc1)=C(\C)O,9,-11,1,0,1,1
Cc1onc(-c2ccccc2Cl)c1C(=O)Nc1nnc(-c2ccc(F)cc2)s1,-6,-2,-4,2,-1,2
Cc1ccc(OCC(O)Cn2c(=N)n(CCN3CCCCC3)c3ccccc32)cc1 (centres undefined),73*,.,-6,-5,1,-1
COc1ccc(NC(=S)NC(NC(=O)/C=C/c2ccccc2)C(Cl)(Cl)Cl)cc1 (centres undefined),23,14,-6,-2,1,-1
CCCCn1c(=O)c(CCC(=O)OCC(=O)Nc2cc(Cl)ccc2OC)nc2ccccc21,5,.,2,0,-1,12
CC(C)CCNC(=O)C(c1cccnc1)N(Cc1ccccc1)C(=O)Cn1nnc2ccccc21 (centres undefined),56*,14,-1,2,-1,2
COc1ccc(S(=O)(=O)Nc2ccc3c(c2)C(=O)N([C@H](C)CO)C[C@@H](C)[C@@H](CN(C)S(=O)(=O)c2ccc(Cl)cc2)O3)cc1,.,-21,-4,0,0,0
O=C(Nc1ccc2c(c1)OCCO2)c1cccc2nc3ccccc3nc12,65*,-58,2,10,-3,-31
Cc1c(-c2nc(N)nc(Nc3ccc(F)cc3)n2)oc2ccccc12,62*,-6,-2,4,-1,7
